# Laboratory results as given in ChEMBL document CHEMBL4673245, “Discovery of AZD9833, a Potent and Orally Bioavailable Selective Estrogen Receptor Degrader and Antagonist” (J Med Chem, 2020).
# How the values were obtained:
# [1] = Fraction unbound in human plasma by equilibrium dialysis method; assay type: ADME, cell-free
# Method in brief: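 Fraction unbound measured from DMSO stock by equilibrium dialysis in 10% human plasma.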
# Cytochrome P450 2C19 = Cytochrome P450 2C19 (Homo sapiens, UniProt P33261); assay: Inhibition of CYP2C19 in human liver microsomes; assay type: ADME
# Method in brief: (§1)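 High-throughput human liver microsome panel of five CYP isoforms; inhibition reported as IC50.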
# [2] = Intrinsic clearance in rat hepatocytes assessed per million cells; assay type: ADME, cell-based, Hepatocyte; settings: read-out: CLH
# Method in brief: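 Hepatocyte intrinsic clearance measured from DMSO stock in isolated hepatocytes diluted to 1x10⁶ cells/mL; rate expressed as µl/min/10⁶ cells.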
# [3] = Photostability of compound under 1.2 mil lux.h white light and 200 W.h/m2 UV light assessed parent compound remaining using crystalline form of sample by chromatographic method; assay type: physicochemical
# [4] = Stability of compound at 60 degC and 75% relative humidity assessed parent compound remaining measured 1 week using crystalline form of sample by chromatographic method; assay type: physicochemical; settings: solid sample, time 1 weeks, read-out: Stabilty
# Cytochrome P450 2C9 = Cytochrome P450 2C9 (Homo sapiens, UniProt P11712); assay: Inhibition of CYP2C9 in human liver microsomes; assay type: ADME; method in brief: as §1
# [5] = Dissociation constant, dibasic pKa of compound in 0.1 M potassium chloride in presence of piperidine by UV-vis spectroscopy; assay type: physicochemical
# [6] = Solubility of compound in FASSIF at pH 6.5 using crystalline form of sample; assay type: physicochemical
# [7] = Volume of distribution at steady state in rat at 0.5 mg/kg, iv or 1 mg/kg, po; assay type: ADME, organism-based; settings: in vivo, read-out: Vdss
# Method in brief: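 Rat dosed IV at 0.5 mg/kg and PO at 1 mg/kg, both formulated in 5% DMSO:95% hydroxypropyl-β-cyclodextrin (30% w/v), at 1 mL/kg IV and 4 mL/kg PO. Vdss (L/kg) derived from the pharmacokinetic profile after dosing.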
# [8] = Volume of distribution at steady state in mouse at 2 mg/kg, iv or 5 mg/kg, po; assay type: ADME, organism-based; settings: in vivo, read-out: Vdss
# MCF7 [9] = assay: Antiproliferative activity against human wild-type MCF7 cells assessed as decrease in estradiol-mediated cell viability incubated for 4 to 6 days by SYTOX Green dye based fluorescence assay; assay type: functional
# [10] = Stability of compound at 60 degC and ambient dry condition assessed parent compound remaining measured 2 weeks using crystalline form of sample by chromatographic method; assay type: physicochemical; settings: solid sample, read-out: Stabilty
# [11] = Fraction absorbed in mouse at 2 mg/kg, iv or 5 mg/kg, po; assay type: ADME, organism-based; settings: in vivo, read-out: Fabs
# [12] = Clearance in mouse at 2 mg/kg, iv or 5 mg/kg, po; assay type: ADME, organism-based; settings: in vivo
# Cytochrome P450 1A2 = target: T1, Cytochrome P450 1A2 (Homo sapiens, UniProt P05177); assay: Inhibition of CYP1A2 in human liver microsomes; assay type: ADME; method in brief: as §1
# T1 sequence (P05177 whole entry): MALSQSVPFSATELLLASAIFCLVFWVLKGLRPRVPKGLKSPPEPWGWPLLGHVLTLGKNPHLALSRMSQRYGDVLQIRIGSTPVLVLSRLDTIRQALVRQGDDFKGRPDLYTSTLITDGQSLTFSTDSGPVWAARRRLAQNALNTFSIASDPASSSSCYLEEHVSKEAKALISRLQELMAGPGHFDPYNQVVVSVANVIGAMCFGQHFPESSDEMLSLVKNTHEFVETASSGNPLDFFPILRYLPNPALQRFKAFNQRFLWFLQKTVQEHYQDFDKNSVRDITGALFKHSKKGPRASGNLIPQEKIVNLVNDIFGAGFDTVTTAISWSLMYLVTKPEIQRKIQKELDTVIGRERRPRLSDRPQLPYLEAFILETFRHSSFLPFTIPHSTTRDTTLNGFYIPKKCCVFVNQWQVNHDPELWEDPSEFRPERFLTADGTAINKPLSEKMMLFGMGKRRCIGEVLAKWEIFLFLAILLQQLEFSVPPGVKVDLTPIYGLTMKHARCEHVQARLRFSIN
# [13] = Intrinsic clearance in mouse hepatocytes assessed per million cells; assay type: ADME, cell-based, Hepatocyte; settings: read-out: CLH
# Method in brief: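 Compound added from DMSO stock to isolated hepatocytes diluted to 1x10⁶ cells/mL. Metabolic turnover rate is reported as intrinsic clearance in µl/min/10⁶ cells.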
# [14] = Clearance in mouse at 2 mg/kg, iv or 5 mg/kg, po relative to liver blood flow; assay type: ADME, organism-based; settings: in vivo
# [15] = Clearance in rat at 0.5 mg/kg, iv or 1 mg/kg, po relative to liver blood flow; assay type: ADME, organism-based; settings: in vivo
# Method in brief: (§2)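 Rat PK: single IV dose 0.5 mg/kg and oral dose 1 mg/kg, formulated in 5% DMSO:95% hydroxypropyl-β-cyclodextrin (30% w/v), dosed at 1 mL/kg IV and 4 mL/kg PO.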
# [16] = Fraction unbound in mouse plasma; assay type: ADME, cell-free
# [17] = Antitumor activity against human […] cells xenografted in CB17 SCID mouse assessed as tumor growth inhibition at 2 mg/kg, po administered daily via oral gavage for 21 days relative to control; assay type: functional; settings: MCF7, po, time 21 day, read-out: TGI
# MCF7 [18] = assay: Antitumor activity against human […] cells xenografted in CB17 SCID mouse assessed as decrease in tumor volume administered daily via oral gavage for 21 days; assay type: functional, cell-based; settings: dose 0.5-50 mg/kg, time 21.0 day
# [19] = Fraction unbound in dog plasma; assay type: ADME, cell-free, Canis lupus familiaris
# [20] = Solubility of compound in phosphate buffer at pH 7.4 using crystalline form of sample; assay type: physicochemical
# [21] = Fraction unbound in rat plasma; assay type: ADME, cell-free
# Cytochrome P450 2D6 = Cytochrome P450 2D6 (Homo sapiens, UniProt P10635); assay: Inhibition of CYP2D6 in human liver microsomes; assay type: ADME; method in brief: as §1
# [22] = Half-life in mouse at 2 mg/kg, iv or 5 mg/kg, po; assay type: ADME, organism-based; settings: in vivo
# [23] = Chemical stability of compound assessed as drug degradation in deuterated buffer at pH 4 measured for 8 days; assay type: physicochemical; settings: pH 4, 192 h, time 8 day
# [24] = Dissociation constant, dibasic pKa of compound in 0.1 M potassium chloride in presence of azetidine by UV-vis spectroscopy; assay type: physicochemical
# [25] = Solubility of compound in stimulated gastric fluid using crystalline form of sample; assay type: physicochemical; settings: simulated gastric fluid
# [26] = Chemical stability of compound assessed as drug degradation in buffer at pH 7.4 stored at 22 to 60 degreeC measured after 5 days; assay type: physicochemical; settings: pH 7.4, 120 h, time 5 day
# Cytochrome P450 3A4 = Cytochrome P450 3A4 (Homo sapiens, UniProt P08684); assay: Inhibition of CYP3A4 in human liver microsomes; assay type: ADME; method in brief: as §1
# [27] = Chemical stability of compound assessed as drug degradation in deuterated buffer at pH 7.4 measured for 8 days; assay type: physicochemical; settings: pH 7.4, 192 h, time 8 day
# [28] = Antitumor activity against human […] cells xenografted in CB17 SCID mouse assessed as tumor regression at 10 mg/kg, po administered daily via oral gavage for 21 days relative to control; assay type: functional, MCF7; settings: time 21 day
# [29] = Fraction absorbed in rat at 0.5 mg/kg, iv or 1 mg/kg, po; assay type: ADME, organism-based; settings: in vivo, read-out: Fabs; method in brief: as §2
# [30] = In vivo antagonist activity at ERalpha in human MCF7 cells xenografted CB17 SCID mouse assessed as decrease in PR expression level at 10 mg/kg, po administered daily via oral gavage for 21 days measured 24 hrs post last dose by Western blot analysis relative to control; assay type: functional; parameters: scale not given: the % may be the effect or the level left; settings: time 21 day
# Chain of Cytochrome P450 3A4 (P08684 whole entry): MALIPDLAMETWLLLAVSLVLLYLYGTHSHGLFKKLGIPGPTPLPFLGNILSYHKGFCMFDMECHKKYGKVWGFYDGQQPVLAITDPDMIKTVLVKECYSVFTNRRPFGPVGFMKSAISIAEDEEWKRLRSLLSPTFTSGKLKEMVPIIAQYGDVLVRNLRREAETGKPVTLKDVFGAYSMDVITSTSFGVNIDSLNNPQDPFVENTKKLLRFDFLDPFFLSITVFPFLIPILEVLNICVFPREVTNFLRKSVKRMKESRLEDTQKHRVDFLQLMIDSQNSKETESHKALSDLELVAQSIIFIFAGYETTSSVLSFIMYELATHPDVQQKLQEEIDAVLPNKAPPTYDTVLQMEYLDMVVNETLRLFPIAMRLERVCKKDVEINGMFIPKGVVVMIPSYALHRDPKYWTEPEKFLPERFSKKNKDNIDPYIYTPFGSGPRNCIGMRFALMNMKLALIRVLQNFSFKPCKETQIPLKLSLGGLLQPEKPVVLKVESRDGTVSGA
# Chain of Cytochrome P450 2C19 (P33261 whole entry, canonical isoform): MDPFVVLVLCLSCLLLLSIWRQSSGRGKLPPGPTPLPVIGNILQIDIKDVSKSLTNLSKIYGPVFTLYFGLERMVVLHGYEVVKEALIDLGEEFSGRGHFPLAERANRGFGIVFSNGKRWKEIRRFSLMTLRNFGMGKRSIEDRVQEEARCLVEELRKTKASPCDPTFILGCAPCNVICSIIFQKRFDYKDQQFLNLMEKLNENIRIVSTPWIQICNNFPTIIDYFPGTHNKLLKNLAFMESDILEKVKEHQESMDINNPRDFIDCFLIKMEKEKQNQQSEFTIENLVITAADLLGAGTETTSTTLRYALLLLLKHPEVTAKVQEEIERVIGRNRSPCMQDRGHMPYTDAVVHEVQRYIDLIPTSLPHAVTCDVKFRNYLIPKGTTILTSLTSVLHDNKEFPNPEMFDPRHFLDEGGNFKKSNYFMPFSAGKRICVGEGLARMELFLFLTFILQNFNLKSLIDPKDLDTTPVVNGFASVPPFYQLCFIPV
# Chain of Cytochrome P450 2D6 (P10635 whole entry): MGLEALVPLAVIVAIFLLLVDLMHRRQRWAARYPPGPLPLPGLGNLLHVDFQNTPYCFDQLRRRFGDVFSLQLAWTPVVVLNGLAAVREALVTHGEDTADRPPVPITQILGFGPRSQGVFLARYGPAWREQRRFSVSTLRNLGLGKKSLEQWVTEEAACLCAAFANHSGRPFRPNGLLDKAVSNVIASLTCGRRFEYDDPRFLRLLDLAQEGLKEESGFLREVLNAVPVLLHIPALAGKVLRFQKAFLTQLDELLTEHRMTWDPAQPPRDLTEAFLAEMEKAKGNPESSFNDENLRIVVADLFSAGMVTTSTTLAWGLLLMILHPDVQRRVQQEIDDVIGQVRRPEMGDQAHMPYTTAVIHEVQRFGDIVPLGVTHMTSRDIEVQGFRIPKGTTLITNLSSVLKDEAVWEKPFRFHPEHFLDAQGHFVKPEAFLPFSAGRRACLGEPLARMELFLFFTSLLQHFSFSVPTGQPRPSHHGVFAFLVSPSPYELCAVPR
# Chain of Cytochrome P450 2C9 (P11712 whole entry): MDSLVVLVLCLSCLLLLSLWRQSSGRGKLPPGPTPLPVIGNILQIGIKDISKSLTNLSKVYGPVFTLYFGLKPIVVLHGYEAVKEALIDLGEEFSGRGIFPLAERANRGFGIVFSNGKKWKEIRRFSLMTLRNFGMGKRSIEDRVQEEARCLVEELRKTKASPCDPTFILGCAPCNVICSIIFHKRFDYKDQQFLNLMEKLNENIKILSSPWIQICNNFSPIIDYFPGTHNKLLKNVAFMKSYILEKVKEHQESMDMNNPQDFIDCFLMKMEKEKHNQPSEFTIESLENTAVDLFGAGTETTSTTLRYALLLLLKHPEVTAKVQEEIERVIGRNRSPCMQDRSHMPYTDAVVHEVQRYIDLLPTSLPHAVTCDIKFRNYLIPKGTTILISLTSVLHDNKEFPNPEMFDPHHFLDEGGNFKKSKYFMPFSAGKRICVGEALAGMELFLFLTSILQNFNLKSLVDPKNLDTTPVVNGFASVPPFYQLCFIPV
compound,measurement,setting,value
C[C@@H]1Cc2c(ccc3[nH]ncc23)[C@@H](c2ccc(NC3CN(CCCF)C3)cn2)N1CC(F)(F)F [CAMIZESTRANT],fraction unbound,[1],0.23
same,IC50,Cytochrome P450 2C19,> 30 µM
same,hepatocyte CLint,[2],23 µL/min/1e6 cells
same,Stabilty,[3],98.9%
same,remaining at 168 h,[4],99.5%
same,IC50,Cytochrome P450 2C9,> 30 µM
same,pKa,[5],4.8
same,solubility thermodynamic,[6],1500 µg/mL
same,Vd,[7],13 L/kg
same,Vd,[8],9.2 L/kg
same,IC50,MCF7 [9],0.00501 µM
same,remaining at 336 h,[10],99.4%
same,Fa,[11],50%
same,clearance,[12],59 mL/min/kg
same,IC50,Cytochrome P450 1A2,> 30 µM
same,hepatocyte CLint,[13],18 µL/min/1e6 cells
same,CL,[14],66%
same,CL,[15],106%
same,fraction unbound,[16],0.23
same,inhibition in vivo at 2 mg/kg,[17],73%
same,Activity,MCF7 [18],Dose-dependent effect
same,fraction unbound,[19],0.15
same,solubility thermodynamic,[20],400 µg/mL
same,fraction unbound,[21],0.26
same,IC50,Cytochrome P450 2D6,4.3 µM
same,half-life,[22],5.1 h
same,Stabilty,[23],Stable
same,pKa,[24],8.4
same,solubility thermodynamic,[25],> 10000 µg/mL
same,Stabilty,[26],Unstable
same,IC50,Cytochrome P450 3A4,2.2 µM
same,Stabilty,[27],Stable
same,Activity,[28],15%
same,Fa,[29],> 95%
same,Activity,[30],8.9%
